Consider 13 compounds from ChEMBL document CHEMBL2406989, “Design, synthesis and preliminary evaluation of a series of histone deacetylase inhibitors carrying a benzodiazepine ring” (Eur J Med Chem, 2013).

Assay [1] concerns NB-4. Briefly: Induction of apoptosis in human NB4 cells after 48 hrs by Annexin V test. Conditions: NB-4, 48 h. In kind it is functional, cell-based.
Assay [2] has as its target T1, Histone deacetylase (Homo sapiens) (UniProt Q13547+O15379+Q9UBN7+Q92769+Q9UQL6+Q8WUI4+Q9BY41+Q96DB2+P56524+Q9UKV0+Q969S8). Conditions: HeLa, at 1 µM.
For the next assay, the system named is A549. Briefly: Antiproliferative activity against human A549 cells after 72 hrs by CellTiter-Glo assay. It counts as functional, cell-based. Conditions: A549, 72 h. Background: Cellular ATP, detected with luciferase, serves as a proxy for viable cell number.
For a further assay, the system named is HCT-116. Briefly: Antiproliferative activity against human HCT116 cells after 72 hrs by CellTiter-Glo assay. Particulars: HCT-116, 72 h. In kind it is functional, cell-based.
The subject of the next assay is K562. Put plainly: Antiproliferative activity against human K562 cells after 72 hrs by CellTiter-Glo assay. It counts as functional, cell-based. Conditions: K562, 72 h.
Assay [3] addresses T2, Protein deacetylase HDAC6 (Homo sapiens, UniProt Q9UBN7).
T2 sequence (Q9UBN7 whole entry): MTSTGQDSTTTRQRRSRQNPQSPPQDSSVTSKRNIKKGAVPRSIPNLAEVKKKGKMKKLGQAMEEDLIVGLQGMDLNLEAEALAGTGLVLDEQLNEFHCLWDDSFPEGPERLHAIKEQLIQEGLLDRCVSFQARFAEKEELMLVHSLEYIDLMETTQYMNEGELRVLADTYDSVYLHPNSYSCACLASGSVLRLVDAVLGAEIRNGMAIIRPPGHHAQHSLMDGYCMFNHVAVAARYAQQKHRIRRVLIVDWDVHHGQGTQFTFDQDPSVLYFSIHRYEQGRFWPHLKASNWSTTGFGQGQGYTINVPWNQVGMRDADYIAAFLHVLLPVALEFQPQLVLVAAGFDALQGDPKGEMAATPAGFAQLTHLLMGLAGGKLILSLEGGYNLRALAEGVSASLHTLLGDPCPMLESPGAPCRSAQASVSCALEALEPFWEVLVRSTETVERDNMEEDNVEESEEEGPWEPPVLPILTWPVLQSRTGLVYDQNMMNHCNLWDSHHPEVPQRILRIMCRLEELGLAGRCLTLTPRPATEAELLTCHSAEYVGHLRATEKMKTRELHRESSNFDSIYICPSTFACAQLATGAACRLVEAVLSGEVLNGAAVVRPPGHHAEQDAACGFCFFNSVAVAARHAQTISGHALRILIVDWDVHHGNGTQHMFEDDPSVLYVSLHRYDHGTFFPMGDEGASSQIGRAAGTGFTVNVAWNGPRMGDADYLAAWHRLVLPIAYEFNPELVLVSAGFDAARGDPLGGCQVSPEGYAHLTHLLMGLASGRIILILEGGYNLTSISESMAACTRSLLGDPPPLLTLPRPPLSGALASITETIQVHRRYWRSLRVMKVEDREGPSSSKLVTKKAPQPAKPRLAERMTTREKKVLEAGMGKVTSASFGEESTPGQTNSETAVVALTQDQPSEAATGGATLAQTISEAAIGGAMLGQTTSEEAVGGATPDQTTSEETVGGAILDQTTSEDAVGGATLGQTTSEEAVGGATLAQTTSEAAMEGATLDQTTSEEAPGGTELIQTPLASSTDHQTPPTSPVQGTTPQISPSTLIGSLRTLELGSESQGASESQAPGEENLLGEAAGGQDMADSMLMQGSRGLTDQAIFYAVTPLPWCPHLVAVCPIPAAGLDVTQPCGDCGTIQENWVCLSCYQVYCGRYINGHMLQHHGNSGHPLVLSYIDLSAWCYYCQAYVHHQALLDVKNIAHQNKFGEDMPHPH
Briefly: Inhibition of full length His-tagged human recombinant HDAC6 expressed in baculovirus system using fluor de Lys as substrate by fluorometric analysis.

Another assay deals with Histone deacetylase 1 (Homo sapiens, UniProt Q13547). Briefly: Inhibition of full length His-tagged human recombinant HDAC1 expressed in baculovirus system using fluor de Lys as substrate by fluorometric analysis.
Sequence of Histone deacetylase 1 (Q13547 whole entry): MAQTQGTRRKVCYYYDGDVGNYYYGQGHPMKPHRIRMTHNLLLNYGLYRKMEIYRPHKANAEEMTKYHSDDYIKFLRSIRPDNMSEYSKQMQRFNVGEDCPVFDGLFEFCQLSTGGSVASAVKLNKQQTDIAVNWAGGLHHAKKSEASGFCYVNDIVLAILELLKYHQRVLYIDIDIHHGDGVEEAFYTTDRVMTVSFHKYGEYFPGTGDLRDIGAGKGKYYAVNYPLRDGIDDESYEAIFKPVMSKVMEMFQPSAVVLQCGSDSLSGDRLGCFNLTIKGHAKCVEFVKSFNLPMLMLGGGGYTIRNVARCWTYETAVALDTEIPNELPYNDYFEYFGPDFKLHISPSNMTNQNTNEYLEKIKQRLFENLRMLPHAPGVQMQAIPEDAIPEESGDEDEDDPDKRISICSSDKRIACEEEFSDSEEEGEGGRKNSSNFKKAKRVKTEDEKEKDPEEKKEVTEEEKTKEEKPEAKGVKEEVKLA
The next assay has as its target Histone deacetylase. Briefly: Inhibition of HDAC in human HeLa cell extract using fluor de Lys as substrate after 15 mins by fluorometric analysis. In kind it is protein assay.
Assay [4] relates to NB-4. Put plainly: Induction of apoptosis in human NB4 cells assessed increase in cell shrinking using Giemsa staining by microscopic analysis. In kind it is functional, cell-based.
Assay [5] has as its target T1, Histone deacetylase (Homo sapiens). Put plainly: Inhibition of HDAC in human NB4 cells assessed as histone H3 acetylation at 0.5 uM by densitometric analysis. It counts as cell-based. Particulars: NB-4. The method in brief: (§1)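 NB4 cells (1×10^5/ml) exposed 6 h to 0, 0.5, 1 or 2 μM drug (DMSO vehicle ≤0.3%). Lysed in 1% Triton X-100/1 mM PMSF/40 mM Tris-HCl pH 8.0/150 mM NaCl and sonicated. Run on 12.5% SDS-PAGE, blotted, probed with rabbit anti-acetyl-H3 or -H4 plus peroxidase secondary, ECL. Densitometry against α-tubulin, treated vs untreated, from one typical experiment.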

Assay [6] relates to NB-4. Put plainly: Cytotoxicity against human NB4 cells assessed as cell viability after 48 hrs by trypan blue exclusion test. It counts as functional, cell-based. Conditions: NB-4, 48 h.
Assay [7] has as its target T1, Histone deacetylase (Homo sapiens). Put plainly: Inhibition of HDAC in human NB4 cells assessed as histone H3 acetylation at 1 uM by densitometric analysis. It counts as cell-based. Conditions: NB-4. An outline of the steps:
as §1

Assay [8] has the same target. Put plainly: Inhibition of HDAC in human NB4 cells assessed as histone H3 acetylation after 6 hrs by Western blot/immunostaining analysis. Particulars: NB-4. It counts as cell-based. The method in brief: as §1
(In western blotting, separated proteins are transferred to a membrane and probed.)

The subject of assay [9] is NB-4. Put plainly: Induction of apoptosis in human NB4 cells assessed apoptotic cells at 2 uM using Annexin-V-Fluos and propidium iodide staining by cytofluorimetric analysis (reference value: 7.2 %). In kind it is functional.
For assay [10], the target named is T1, Histone deacetylase (Homo sapiens). Put plainly: Inhibition of HDAC in human NB4 cells assessed as histone H4 acetylation at 1 uM by densitometric analysis. In kind it is cell-based. Particulars: NB-4. The method in brief:
as §1

Assay [11] shares this target. Put plainly: Inhibition of HDAC in human NB4 cells assessed as histone H4 acetylation after 6 hrs by Western blot/immunostaining analysis. In kind it is cell-based. Particulars: NB-4. An outline of the steps: as §1
Assay [12] deals with NB-4. Briefly: Induction of apoptosis in human NB4 cells assessed apoptotic cells at 1 uM using Annexin-V-Fluos and propidium iodide staining by cytofluorimetric analysis (reference value: 7.2 %). In kind it is functional.
The test system of assay [13] is NB-4. Put plainly: Induction of apoptosis in human NB4 cells assessed fragmentation using Giemsa staining by microscopic analysis. In kind it is functional, cell-based.
Assay [14] concerns NB-4. Briefly: Induction of apoptosis in human NB4 cells assessed increase in apoptotic bodies at 1 to 2 uM using Giemsa staining by microscopic analysis. It counts as functional, cell-based.
Assay [15] has as its system NB-4. Put plainly: Induction of apoptosis in human NB4 cells assessed apoptotic cells at 0.5 uM using Annexin-V-Fluos and propidium iodide staining by cytofluorimetric analysis (reference value: 7.2 %). In kind it is functional.
The target in assay [16] is T1, Histone deacetylase (Homo sapiens). Briefly: Inhibition of HDAC in human NB4 cells assessed as histone H4 acetylation at 0.5 uM by densitometric analysis. Particulars: NB-4. It counts as cell-based. The method in brief: as §1

The source made the active and inactive calls. The calls are words filed in the database; no cut-off is given here.

What is called IC50 is the concentration that inhibits the measured activity by half. A word on the inhibition: it is the percentage by which the read-out fell short of the control. Take `CN1C(=O)CN=C(c2ccccc2)c2cc(C#CCCCC(=O)NO)ccc21`: the IC50 in the assay with NB-4 [1] is 1950 nM; in the assay with A549 it was 5950 nM; in the assay on HCT-116 it was 2620 nM; in the assay on K562, 4970 nM. This compound also showed an inhibition in [2] of 39%.

Consider `CN1C(=O)CN=C(c2ccccc2)c2cc(C#CCCCCC(=O)NO)ccc21`, for which the IC50 was found to be 4090 nM in the assay with NB-4 [1]; 5900 nM in [3]; 1900 nM on Histone deacetylase 1; 2690 nM in the assay with A549; 1860 nM in the assay with HCT-116; 2670 nM with K562. In addition, in [2], the inhibition came to 36%.

On to `C[C@@H]1N=C(c2ccccc2)c2cc(C#CCCCC(=O)NO)ccc2NC1=O`, for which the IC50 against Histone deacetylase was determined as 340 nM; with NB-4 [1] it was 3040 nM; in assay [3] it was 460 nM; on Histone deacetylase 1, 490 nM; with A549, 2820 nM; in the assay with HCT-116, 970 nM. In addition, inhibition in the assay on K562 was half-maximal at 1400 nM (IC50). The inhibition in assay [2] worked out at 65%.

`CN1C(=O)C(N)N=C(c2ccccc2)c2cc(C#CCCCC(=O)NO)ccc21` (racemic): the IC50 in assay [3] was greater than 100000 nM; at Histone deacetylase 1, 1090 nM.

Turning to `CN1C(=O)C(NC(=O)CCCCCCCC(=O)NO)N=C(c2ccccc2)c2ccccc21` (racemic), the IC50 against Histone deacetylase was 600 nM; in the assay with NB-4 [1], 4000 nM; in [3], 9080 nM; at Histone deacetylase 1, 480 nM; with A549 it was 7950 nM; with HCT-116, 3930 nM. In the assay with K562, this compound yielded a concentration for half-maximal inhibition (IC50) of 4590 nM. In addition, the inhibition in assay [2] is 57%.

With `CN1C(=O)[C@H](NC(=O)CCCCCCC(=O)NO)N=C(c2ccccc2)c2ccccc21`, the IC50 against Histone deacetylase was 310 nM; in the assay with NB-4 [1], greater than 5000 nM; in assay [3], 6500 nM; on Histone deacetylase 1, 700 nM; in the assay with A549 it was 2690 nM; with HCT-116, 1070 nM. This compound also yielded an IC50 with K562 of 1720 nM. The compound further returned an inhibition in assay [2] of 73%.

With `CN1C(=O)C(NC(=O)CCCCCC(=O)NO)N=C(c2ccccc2)c2ccccc21` (racemic), the IC50 stood at 320 nM against Histone deacetylase; 2560 nM in the assay on NB-4 [1]; 180 nM in assay [3]; 270 nM on Histone deacetylase 1; 4420 nM with A549; 1440 nM in the assay on HCT-116. Besides, the half-inhibitory concentration (IC50) with K562 came out at 1840 nM. Besides, the inhibition in [2] was found to be 73%.

With `O=C(CCCCCCC(=O)N1CCN=C(c2ccccc2)c2ccccc21)NO`, the IC50 worked out at 180 nM against Histone deacetylase; 3990 nM in the assay on NB-4 [1]; 1120 nM in [3]; 250 nM at Histone deacetylase 1; 2540 nM in the assay on A549; 1440 nM with HCT-116. This compound showed an IC50 in the assay on K562 of 1670 nM. In [2], this compound gave an inhibition of 82%.

On to `CN1C(=O)C(NC(=O)CCCCCCC(=O)NO)N=C(c2ccccc2)c2ccccc21` (racemic), for which, in the assay with NB-4 [1], the IC50 was found to be 1200 nM.

As to `CN1C(=O)CN=C(c2ccccc2)c2cc(C#C/C=C/C(=O)NO)ccc21`, the IC50 at Histone deacetylase was determined as 160 nM; with NB-4 [1], 2600 nM; in assay [3] it was 7720 nM; at Histone deacetylase 1 it was 440 nM; with A549, 1300 nM; with HCT-116, 460 nM. The IC50 with K562 worked out at 780 nM. The inhibition in [2] turned out to be 82%.

For `CN1C(=O)[C@@H](NC(=O)CCCCCCC(=O)NO)N=C(c2ccccc2)c2ccccc21`, the IC50 amounted to 120 nM on Histone deacetylase; 860 nM in the assay on NB-4 [1]; 460 nM with NB-4 [6]; 400 nM in assay [3]; 550 nM at Histone deacetylase 1; 1440 nM in the assay with A549. The IC50 is 470 nM in the assay on HCT-116 and 720 nM in the assay with K562. Besides, the Activity result with NB-4 [4] is “Dose-dependent effect”; in the assay on NB-4 [9], 83.4%; in the assay with NB-4 [12] it was 66.2%; in the assay on NB-4 [13], “Dose-dependent effect”; in the assay with NB-4 [15], 8.6%. The inhibition in assay [2] was 88%; in assay [5] it was 50%; in assay [7], 84%; in assay [8], “Dose-dependent effect”; in [10], 51%; in assay [11], “Dose-dependent effect”. The inhibition in assay [16] is 8%. For the same compound, in the assay on NB-4 [14], the outcome was Active.

Consider `CN1C(=O)C(NC(=O)CCCCC(=O)NO)N=C(c2ccccc2)c2ccccc21` (racemic), for which the IC50 is 380 nM against Histone deacetylase; 1910 nM with NB-4 [1]; greater than 100000 nM in [3]; 420 nM at Histone deacetylase 1; 5440 nM with A549; 2010 nM with HCT-116. The compound also yielded an IC50 in the assay on K562 of 3280 nM. The same compound had an inhibition in [2] of 70%.

Consider `CN1C(=O)CN=C(c2ccccc2)c2cc(C#CCCC(=O)NO)ccc21`, for which the IC50 in the assay with NB-4 [1] is greater than 5000 nM; in [3], greater than 100000 nM; at Histone deacetylase 1 it was 2750 nM; in the assay on A549, 10300 nM; in the assay on HCT-116, 6540 nM; with K562, 8220 nM. The compound further had an inhibition in assay [2] of 22%.
